The test system of assay [1] is DU-145. Description: Antiproliferative activity against human DU145 cells after 96 hrs by WST1 assay. The format is functional. The note with it: DU-145, 96 h. The gist of the method: (§1)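 Cells kept in RPMI-1640 with 10% FBS, penicillin and streptomycin at 37 °C in 5% CO2. Seeded at 5000 cells/well, exposed to 10^-9-10^-4 M compound or vehicle for 96 h. Live cells counted by WST-1 and viability expressed as % of mean control, from which GI50 was calculated. Triplicate experiments.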
Background: Formazan colour is commonly taken as a measure of viable cells.

Assay [2] has as its system MDA-MB-231. The assay is described as follows: Antiproliferative activity against human MDA-MB-231 cells after 96 hrs by WST1 assay. The class given is functional. The settings on record: MDA-MB-231, 96 h. The procedure, abridged: as §1
A further assay relates to MCF7. The assay is described as follows: Antiproliferative activity against human MCF7 cells by WST1 assay. The class given is functional.
A further assay deals with T1, Steryl-sulfatase (Homo sapiens, UniProt P08842).
T1 sequence (P08842 whole entry): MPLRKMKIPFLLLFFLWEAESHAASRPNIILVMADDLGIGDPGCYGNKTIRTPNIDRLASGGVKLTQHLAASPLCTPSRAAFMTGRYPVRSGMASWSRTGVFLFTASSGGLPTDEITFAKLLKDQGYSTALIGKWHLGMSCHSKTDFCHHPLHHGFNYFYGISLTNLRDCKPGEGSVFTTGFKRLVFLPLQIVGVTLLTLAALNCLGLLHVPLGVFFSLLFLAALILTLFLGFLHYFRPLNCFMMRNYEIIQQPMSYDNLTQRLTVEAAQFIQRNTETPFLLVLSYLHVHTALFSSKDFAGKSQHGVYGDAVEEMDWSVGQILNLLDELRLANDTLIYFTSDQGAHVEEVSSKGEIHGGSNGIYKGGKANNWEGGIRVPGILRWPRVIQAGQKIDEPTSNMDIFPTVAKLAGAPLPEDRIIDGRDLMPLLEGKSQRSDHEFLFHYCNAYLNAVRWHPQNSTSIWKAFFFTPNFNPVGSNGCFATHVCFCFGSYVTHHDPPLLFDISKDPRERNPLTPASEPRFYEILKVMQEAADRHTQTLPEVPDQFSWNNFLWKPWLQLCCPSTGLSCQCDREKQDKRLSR
Description: Inhibition of steroid sulfatase in placental microsomes. Also on record: species or system Placenta. The procedure, abridged: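 Radiometric assay of STS activity in placental microsomes: conversion of tritiated estradiol-3-sulfate to estradiol is measured.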

The test system of assay [3] is MDA-MB-231. Description: Antitumor activity against human MDA-MB-231 cells xenografted athymic mouse at 60 mg/kg/day, po after 28 days. The class given is functional, organism-based. The procedure, abridged: (§2)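 Female NCr-nude mice, 6-8 weeks old, bearing MDA-MB-231 xenografts, dosed orally in THF/PG vehicle from day 10. Schedules: 60 mg/kg daily for 28 d (to day 38), 90 mg/kg Mon/Wed/Fri × 4 (to day 36), or 200 mg/kg weekly × 4 (to day 32). Tumor volume was (w² × l)/2; one-way ANOVA against control.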
In general terms: In xenograft studies the graft and the host belong to different species.

Assay [4] has as its system MDA-MB-231. The assay is described as follows: Antitumor activity against human MDA-MB-231 cells xenografted athymic mouse at 90 mg/kg, po thrice a week for 4 weeks. The class given is functional, organism-based. The arrangement: dose 90 mg/kg. The procedure, abridged:
as §2

Assay [5] deals with MDA-MB-231. The assay is described as follows: Antitumor activity against human MDA-MB-231 cells xenografted athymic mouse at 200 mg/kg, po, once a week for 4 weeks. The format is functional, organism-based. The arrangement: dose 200 mg/kg. The gist of the method:
as §2

Assay [6] deals with DU-145. Description: Antitumor activity against human DU145 cells xenografted athymic mouse at 10 mg/kg/day, po after 25 days. The class given is functional. The procedure, abridged: (§3)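 Male NCr-nude mice, 6-8 weeks old, implanted s.c. in the flank with 5 × 10⁶ DU145 cells; treatment began once tumors reached about 50-100 mm³. Dosed orally at 10, 20 or 40 mg/kg once daily for 28 d. Tumor volume was (w² × l)/2 and inhibition read after 25 days of treatment (day 35).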

Assay [7] has as its system DU-145. Description: Antitumor activity against human DU145 cells xenografted athymic mouse at 20 mg/kg/day, po after 25 days. The format is functional. The procedure, abridged: as §3
In assay [8] the test system is DU-145. The assay is described as follows: Antitumor activity against human DU145 cells xenografted athymic mouse at 40 mg/kg/day, po after 25 days. The class given is functional. The gist of the method:
as §3

The source made the active and inactive calls. The calls are words filed in the database; no cut-off is given here. Some results are limits rather than exact numbers.

Among the data in ChEMBL document CHEMBL1148769, “3,17-disubstituted 2-alkylestra-1,3,5(10)-trien-3-ol derivatives: synthesis, in vitro and in vivo anticancer activity” (J Med Chem, 2007) are GI50, IC50 and Activity values, retold here.

Regarding `CCCc1cc2c(cc1O)CC[C@@H]1[C@@H]2CC[C@]2(C)[C@@H](O)CC[C@@H]12`, the 50% growth inhibitory concentration (GI50) in the assay on DU-145 [1] was 15 µM; in the assay on MDA-MB-231 [2], 16.6 µM.

The compound `CC(C)(C)c1cc2c(cc1O)CC[C@@H]1[C@@H]2CC[C@]2(C)[C@@H](O)CC[C@@H]12` displayed a GI50 with DU-145 [1] of 24 µM.

As to `CC(C)(C)c1cc2c(cc1OS(N)(=O)=O)CC[C@@H]1[C@@H]2CC[C@]2(C)[C@@H](OC(N)=O)CC[C@@H]12`, the concentration for 50% growth inhibition (GI50) with DU-145 [1] was 13 µM; with MDA-MB-231 [2], 17 µM.

As for `CCCc1cc2c(cc1OS(N)(=O)=O)CC[C@@H]1[C@@H]2CC[C@]2(C)[C@@H](OC(N)=O)CC[C@@H]12`, the GI50 with DU-145 [1] is 21 µM; in the assay on MDA-MB-231 [2], 14.5 µM.

Turning to `CC(C)c1cc2c(cc1OS(N)(=O)=O)CC[C@@H]1[C@@H]2CC[C@]2(C)[C@@H](OC(N)=O)CC[C@@H]12`, the GI50 came out at 2.4 µM with DU-145 [1] and 3.4 µM in the assay on MDA-MB-231 [2].

In the case of `CC(C)(C)c1cc2c(cc1OS(N)(=O)=O)CC[C@@H]1[C@@H]2CC[C@]2(C)[C@@H](OS(N)(=O)=O)CC[C@@H]12`, the GI50 in the assay with DU-145 [1] was > 10 µM.

Consider `COc1cc2c(cc1OS(N)(=O)=O)CC[C@@H]1[C@@H]2CC[C@]2(C)[C@@H](OS(N)(=O)=O)CC[C@@H]12`, for which the GI50 in the assay with DU-145 [1] came out at 0.34 µM; in the assay with MDA-MB-231 [2], 0.28 µM.

As for `C[C@]12CC[C@@H]3c4ccc(OS(N)(=O)=O)cc4CC[C@H]3[C@@H]1CC[C@@H]2OC(N)=O`, the GI50 was > 100 µM in the assay with DU-145 [1], > 100 µM with MDA-MB-231 [2] and 45 µM in the assay on MCF7. At Steryl-sulfatase, this compound registered an IC50 of 40 nM.

With `CCc1cc2c(cc1O)CC[C@@H]1[C@@H]2CC[C@]2(C)[C@@H](O)CC[C@@H]12`, the concentration for 50% growth inhibition (GI50) in the assay on DU-145 [1] turned out to be 10.3 µM; in the assay with MDA-MB-231 [2], 8 µM.

On to `CCc1cc2c(cc1OS(N)(=O)=O)CC[C@@H]1[C@@H]2CC[C@]2(C)[C@@H](OC(N)=O)CC[C@@H]12`, for which the 50% growth inhibitory concentration (GI50) with DU-145 [1] is 0.22 µM; in the assay with MDA-MB-231 [2], 0.39 µM; in the assay on MCF7 it was 0.64 µM.

Turning to `C[C@]12CC[C@@H]3c4ccc(OS(N)(=O)=O)cc4CC[C@H]3[C@@H]1CC[C@@H]2OS(N)(=O)=O`, the results for the GI50 with DU-145 [1] and with MDA-MB-231 [2] were 11.5 µM and 18.3 µM, respectively.

Consider `Cc1cc2c(cc1OS(N)(=O)=O)CC[C@@H]1[C@@H]2CC[C@]2(C)[C@@H](OC(N)=O)CC[C@@H]12`, for which the GI50 in the assay with DU-145 [1] stood at 1.9 µM; in the assay with MDA-MB-231 [2], 4.7 µM.

Consider `CCCCc1cc2c(cc1OS(N)(=O)=O)CC[C@@H]1[C@@H]2CC[C@]2(C)[C@@H](OC(C)=O)CC[C@@H]12`, for which the concentration for 50% growth inhibition (GI50) in the assay on DU-145 [1] was determined as 18.4 µM; in the assay on MDA-MB-231 [2], 21.6 µM.

On to `CC(C)c1cc2c(cc1O)CC[C@@H]1[C@@H]2CC[C@]2(C)[C@@H](O)CC[C@@H]12`, for which, in the assay on DU-145 [1], the 50% growth inhibitory concentration (GI50) is 23 µM.

Take `Cc1cc2c(cc1OS(N)(=O)=O)CC[C@@H]1[C@@H]2CC[C@]2(C)[C@@H](OS(N)(=O)=O)CC[C@@H]12`: the GI50 with DU-145 [1] was found to be 0.38 µM; in the assay on MDA-MB-231 [2], 0.25 µM.

As to `CCCc1cc2c(cc1OS(N)(=O)=O)CC[C@@H]1[C@@H]2CC[C@]2(C)[C@@H](OC(C)=O)CC[C@@H]12`, the GI50 with DU-145 [1] amounted to 61.3 µM; with MDA-MB-231 [2] it was 20.4 µM.

The compound `Cc1cc2c(cc1O)CC[C@@H]1[C@@H]2CC[C@]2(C)[C@@H](O)CC[C@@H]12` showed a GI50 in the assay on DU-145 [1] of 51 µM.

In the assay on MDA-MB-231 [2], `COc1cc2c(cc1O)CC[C@@H]1[C@@H]2CC[C@]2(C)[C@@H](O)CC[C@@H]12` [2-METHOXYESTRADIOL] came in with a GI50 of 0.94 µM.

In the case of `CCc1cc2c(cc1OS(N)(=O)=O)CC[C@@H]1[C@@H]2CC[C@]2(C)[C@@H](OS(N)(=O)=O)CC[C@@H]12`, the concentration for 50% growth inhibition (GI50) in the assay with DU-145 [1] and with MDA-MB-231 [2] was 0.21 µM throughout. Also, the outcome in the assay with MDA-MB-231 [3], in the assay with MDA-MB-231 [4] and in the assay with MDA-MB-231 [5] was Active. Also, the results for the Activity in the assay with DU-145 [6], with DU-145 [7] and in the assay with DU-145 [8] were 24%, 27% and 65%, respectively.

Regarding `CCc1cc2c(cc1OS(N)(=O)=O)CC[C@@H]1[C@@H]2CC[C@]2(C)[C@@H](OC(C)=O)CC[C@@H]12`, in the assay on DU-145 [1], the 50% growth inhibitory concentration (GI50) is 1.6 µM.

As for `CCCCc1cc2c(cc1OS(N)(=O)=O)CC[C@@H]1[C@@H]2CC[C@]2(C)[C@@H](OS(N)(=O)=O)CC[C@@H]12`, the values for the GI50 in the assay with DU-145 [1] and in the assay with MDA-MB-231 [2] were 9 µM and 10.7 µM, respectively.

In the case of `COc1cc2c(cc1OS(N)(=O)=O)CC[C@@H]1[C@@H]2CC[C@]2(C)[C@@H](OC(N)=O)CC[C@@H]12`, the GI50 was 1.34 µM in the assay with DU-145 [1], 1.15 µM in the assay on MDA-MB-231 [2] and 3.5 µM with MCF7. The IC50 against Steryl-sulfatase was 520 nM.

On to `CCCCc1cc2c(cc1O)CC[C@@H]1[C@@H]2CC[C@]2(C)[C@@H](O)CC[C@@H]12`, for which the GI50 in the assay on DU-145 [1] and in the assay on MDA-MB-231 [2] was > 100 µM each time.

`CCCc1cc2c(cc1OS(N)(=O)=O)CC[C@@H]1[C@@H]2CC[C@]2(C)[C@@H](OS(N)(=O)=O)CC[C@@H]12`: the GI50 was 3.4 µM in the assay on DU-145 [1] and 6.4 µM in the assay with MDA-MB-231 [2].

For `CC(C)c1cc2c(cc1OS(N)(=O)=O)CC[C@@H]1[C@@H]2CC[C@]2(C)[C@@H](OS(N)(=O)=O)CC[C@@H]12`, the concentration for 50% growth inhibition (GI50) in the assay with DU-145 [1] is 1.8 µM.

Consider `CCCCc1cc2c(cc1OS(N)(=O)=O)CC[C@@H]1[C@@H]2CC[C@]2(C)[C@@H](OC(N)=O)CC[C@@H]12`, for which the results for the 50% growth inhibitory concentration (GI50) with DU-145 [1] and in the assay on MDA-MB-231 [2] were 15 µM and > 100 µM, respectively.

Broadly, the GI50 is the concentration that inhibits growth by half. A low value points to more potent growth inhibition. Usually IC50 stands for the midpoint of a concentration-inhibition curve. Read a high IC50 as weaker potency in that assay.
